Assay results reported in ChEMBL document CHEMBL4393681, “The identification of naturally occurring labdane diterpenoid calcaratarin D as a potential anti-inflammatory agent” (Eur J Med Chem, 2019).

Experiments:
RAW264.7 [1] = assay: Anti-inflammatory activity in mouse RAW264.7 cells assessed as inhibition of LPS-induced TNFalpha production at 0.1 uM pretreated for 1 hr followed by LPS stimulation and measured after 18 hrs by ELISA relative to control; assay type: functional; set-up: scale not given: the % may be the effect or the level left
Method in brief: (§1)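 DMSO stocks (100 mM) were tested at 0.1, 1, 5 and 20 µM on LPS-stimulated RAW264.7 cells, with dexamethasone 1 µM as positive control. Secreted TNF-α or IL-6 was normalized to the percentage of viable LPS-stimulated cells at each concentration. Mean of three separate experiments, each in triplicate.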

RAW264.7 [2] = assay: Anti-inflammatory activity in mouse RAW264.7 cells assessed as inhibition of LPS-induced TNFalpha production at 1 uM pretreated for 1 hr followed by LPS stimulation and measured after 18 hrs by ELISA relative to control; assay type: functional; set-up: scale not given: the % may be the effect or the level left; method in brief: as §1
[3] = Cytotoxicity against mouse RAW264.7 cells assessed as cell viability at 0.1 uM incubated for 18 hrs by celltiter-glo luminescent assay relative to control; assay type: cell-based; details: read-out: Activity
Method in brief: (§2)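 Non-stimulated RAW264.7 cells were exposed to 0.1, 1, 5 and 20 µM compound from 100 mM DMSO stocks. Percent viability is the mean of three separate experiments with triplicate samples.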

[4] = Cytotoxicity against mouse RAW264.7 cells assessed as cell viability at 1 uM incubated for 18 hrs by celltiter-glo luminescent assay relative to control; assay type: cell-based; details: read-out: Activity; method in brief: as §2
[5] = Cytotoxicity against mouse RAW264.7 cells assessed as cell viability at 5 uM incubated for 18 hrs by celltiter-glo luminescent assay relative to control; assay type: cell-based; details: read-out: Activity; method in brief: as §2
[6] = Cytotoxicity against mouse RAW264.7 cells assessed as cell viability at 20 uM incubated for 18 hrs by celltiter-glo luminescent assay relative to control; assay type: cell-based; details: read-out: Activity; method in brief: as §2
RAW264.7 [7] = assay: Anti-inflammatory activity in mouse RAW264.7 cells assessed as inhibition of LPS-induced TNFalpha production at 5 uM pretreated for 1 hr followed by LPS stimulation and measured after 18 hrs by ELISA relative to control; assay type: functional; set-up: scale not given: the % may be the effect or the level left; method in brief: as §1
RAW264.7 [8] = assay: Anti-inflammatory activity in mouse RAW264.7 cells assessed as inhibition of LPS-induced TNFalpha production at 20 uM pretreated for 1 hr followed by LPS stimulation and measured after 18 hrs by ELISA relative to control; assay type: functional; set-up: scale not given: the % may be the effect or the level left; method in brief: as §1
RAW264.7 [9] = assay: Anti-inflammatory activity in mouse RAW264.7 cells assessed as inhibition of LPS-induced IL-6 production at 0.1 uM pretreated for 1 hr followed by LPS stimulation and measured after 18 hrs by ELISA relative to control; assay type: functional; set-up: scale not given: the % may be the effect or the level left; method in brief: as §1
RAW264.7 [10] = assay: Anti-inflammatory activity in mouse RAW264.7 cells assessed as inhibition of LPS-induced IL-6 production at 1 uM pretreated for 1 hr followed by LPS stimulation and measured after 18 hrs by ELISA relative to control; assay type: functional; set-up: scale not given: the % may be the effect or the level left; method in brief: as §1
RAW264.7 [11] = assay: Anti-inflammatory activity in mouse RAW264.7 cells assessed as inhibition of LPS-induced IL-6 production at 5 uM pretreated for 1 hr followed by LPS stimulation and measured after 18 hrs by ELISA relative to control; assay type: functional; set-up: scale not given: the % may be the effect or the level left; method in brief: as §1
RAW264.7 [12] = assay: Anti-inflammatory activity in mouse RAW264.7 cells assessed as inhibition of LPS-induced IL-6 production at 20 uM pretreated for 1 hr followed by LPS stimulation and measured after 18 hrs by ELISA relative to control; assay type: functional; set-up: scale not given: the % may be the effect or the level left; method in brief: as §1

Structure (SMILES) | Activity (RAW264.7 [1]) | Activity (RAW264.7 [2]) | viability at 18 h, 0.1 µM [3] | viability at 18 h, 1 µM [4] | viability at 18 h, 5 µM [5] | viability at 18 h, 20 µM [6] | Activity (RAW264.7 [7]) | Activity (RAW264.7 [8]) | Activity (RAW264.7 [9]) | Activity (RAW264.7 [10]) | Activity (RAW264.7 [11]) | Activity (RAW264.7 [12])
C=C1CC[C@H]2C(C)(C)CCC[C@]2(C)[C@H]1C[C@H](O)[C@H]1C(=O)OC[C@H]1O | 111.1% | 108.6% | 108% | 106% | 107% | 98.3% | 109.5% | 86.8% | 104.6% | 101.7% | 104.3% | 71.8%
C=C1CC[C@H]2C(C)(C)CCC[C@]2(C)[C@H]1C/C=C1\CCOC1=O | 104.4% | 94.6% | 103% | 107% | 102% | 100% | 73.1% | 52.6% | 103% | 93.9% | 83.9% | 76.3%
C=C1CC[C@H]2C(C)(C)CCC[C@]2(C)[C@H]1C/C=C1\CC(OC)OC1=O (stereo partly specified) | 104.7% | 77.7% | 102% | 102% | 101% | 100% | 44.7% | 27.5% | 101% | 79.1% | 70% | 59.9%
C=C1CC[C@H]2C(C)(C)CCC[C@]2(C)[C@H]1CC=O | 104% | 91.7% | 100% | 101% | 101% | 91.9% | 73.7% | 48.5% | 100% | 95% | 93% | 72.8%
C=C1CC[C@H]2C(C)(C)CCC[C@]2(C)[C@H]1C[C@@H](O)C1=CCOC1=O [CURCUCOMOSIN C] | 112% | 101.5% | 109% | 111% | 108% | 91.9% | 79.3% | 33.4% | 100.6% | 84% | 75.6% | 47.1%
C=C1CC[C@H]2C(C)(C)CCC[C@]2(C)[C@H]1C/C=C1\C(=O)OC[C@H]1O | 98.7% | 71.6% | 100% | 95.5% | 81.7% | 47.5% | 17.5% | 4.8% | 100.7% | 76.9% | 32.2% | 10.1%
C=C1CC[C@H]2C(C)(C)CCC[C@]2(C)[C@H]1C/C=C1\CC(O)OC1=O (stereo partly specified) | 100.2% | 89.6% | 102% | 92.7% | 86.3% | 79% | 81.9% | 71.1% | 99.1% | 82.4% | 64% | 59.4%
C=C1CC[C@H]2C(C)(C)CCC[C@]2(C)[C@H]1C/C=C(\CCO)C(=O)O | 104.7% | 80.7% | 102% | 99.2% | 96.6% | 87.6% | 60.7% | 50.2% | 106% | 88.3% | 79.9% | 63.5%
CC1(C)CCC[C@@]2(C)[C@H]1CC[C@@]1(CO1)[C@@H]2C/C=C1\CCOC1=O | 114.8% | 88.6% | 101% | 97% | 90.9% | 80.4% | 48.4% | 20.5% | 101.6% | 79.7% | 35.2% | 22.3%
CC1(C)CCC[C@@]2(C)[C@H]1CC[C@]1(CO1)[C@@H]2C/C=C1\CCOC1=O | 100.3% | 88.3% | 97.8% | 97.6% | 95.1% | 85.7% | 55.6% | 33.1% | 102.3% | 92.3% | 81.4% | 63.9%
C=C1CC[C@H]2C(C)(C)CCC[C@]2(C)[C@H]1C/C=C1\C=COC1=O | 94.1% | 84.6% | 102% | 97.7% | 90.8% | 82.6% | 53.6% | 26.6% | 99% | 99.6% | 85.9% | 61.5%
C=C1CC[C@H]2C(C)(C)CCC[C@]2(C)[C@H]1C/C=C1\CC(OCC)OC1=O (stereo partly specified) | 101.6% | 86.8% | 102% | 100% | 94.9% | 96.3% | 65.3% | 48.1% | 102.3% | 100.3% | 95.9% | 80.9%
CC1(C)CCC[C@]2(C)[C@H]3CC(=O)O[C@]3(C)CC[C@@H]12 | 104.8% | 101% | 99.3% | 96.6% | 97.2% | 95.9% | 79.9% | 63.9% | 94.6% | 100.3% | 93.8% | 89.7%
